Assay results from different studies.
Lines come from different studies, so protocols differ.
Target: Cyclin-dependent kinase 17 (CDK17, Homo sapiens, UniProt Q00537)

SMILES	effect on	technique	tested at	remaining binding [%]
COc1ccnn2ncc(-c3ccnc(N(C)C)n3)c12	binding	–	1 µM	100
COc1cnc(Nc2cccc(S(N)(=O)=O)c2)nc1N1CCN(c2ccccc2)CC1	binding	competition with immobilised ligand	1 µM	100
O=C(c1ccc(Nc2ncc(Cl)c(-c3ccc(Cl)s3)n2)cc1)N1CCC(N2CCCC2)CC1	binding	competition with immobilised ligand	1 µM	1.8
Cc1cnn2ncc(-c3ccnc(N(C)C)n3)c2c1	binding	–	1 µM	100
CCN1CCN(Cc2ccc(C(=O)Nc3ccc(C)c(Oc4ccc5c(c4)CC(=O)N5)c3)cc2C(F)(F)F)CC1	binding	competition with immobilised ligand	1 µM	100
C=CC(=O)N1CCC(C(=O)NCC(=O)N2CCN(c3nc(-c4cnc(N)nc4C(F)F)nc(N4CCOCC4)n3)CC2)CC1	binding	competition with immobilised ligand	1 µM	89
CC1CCCN1c1nccc(-c2cnn3ncccc23)n1 (stereo not drawn)	binding	–	1 µM	100
Cc1noc([C@H]2C[C@@H](c3ccc(C(F)(F)F)cc3)CN(C(=O)N3CCS(=O)(=O)C3)C2)n1	cell-free assay	competition with immobilised ligand	1 µM	100
O=C(NCCCN1CCOCC1)c1ccc(Nc2ncc(Cl)c(-c3ccc(Cl)s3)n2)cc1	binding	competition with immobilised ligand	1 µM	31
F[C@@H]1CCN(c2nccc(-c3cnn4ncccc34)n2)C1	binding	–	1 µM	100
O=C(c1ccc(Nc2nccc(-c3cc4ccccc4s3)n2)cc1)N1CCC(N2CCCC2)CC1	binding	competition with immobilised ligand	1 µM	64
CC(=O)N1CCC(c2ccc(C(=O)NC(=N)N)cc2C(F)(F)F)CC1	cell-free assay	competition with immobilised ligand	1 µM	100
c1cncc(-c2cccc(Nc3nccc(NC4CCCCC4)n3)c2)c1	binding	competition with immobilised ligand	10 µM	72
C[C@H](NC(=O)c1cnc2n1[C@](C)(Cc1ccc(C#N)cc1)C(=O)N2c1cc(Cl)c(F)c(Cl)c1)C(=O)NC1(c2ccccn2)CC1	cell-free assay	competition with immobilised ligand	1 µM	100
CNC(=O)[C@@H]1CC[C@@H](n2c(-c3ccc4cnccc4c3)nc3ccc(C(=O)NCc4cccc(C(N)=O)c4)cc32)C1	binding	competition with immobilised ligand	1 µM	93
C[C@@]1(Cc2ccc(C#N)cc2)C(=O)N(c2cc(Cl)cc(Cl)c2)c2ncc(C(=O)NC3(c4nc(C5CCC5)no4)CC3)n21	cell-free assay	competition with immobilised ligand	1 µM	100
CN(c1nccc(-c2cnn3ncccc23)n1)C1CC1	binding	–	1 µM	100
O=c1nc(-c2ccccn2)sc2ccccc12	binding	competition with immobilised ligand	1 µM	100
N[C@H]1CCN(c2nccc(-c3cnn4ncccc34)n2)C1	binding	–	1 µM	100
COc1ccc2c(c1)O[C@H](c1ccc(OC)c(OC)c1)C[C@@H]2NC(=O)C1(c2ccc3c(c2)OC(F)(F)O3)CC1	cell-free assay	competition with immobilised ligand	1 µM	100
O=C(NCC1CCOCC1)c1n[nH]cc1NC(=O)c1c(F)cccc1F	binding	competition with immobilised ligand	1 µM	66
